Test results from PubChem BioAssay AID602212 (Southern Research Specialized Biocontainment Screening …, 2012).
Values without a mark were called inactive.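 The calls were made as follows: active = inhibition of 30% or more at any tested concentration; inactive = the rest.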

System: M18 aspartyl aminopeptidase (Plasmodium falciparum 3D7)
Test: PfM18AAP enzyme inhibitors, dose response, counter-screen for PfM1 aminopeptidase inhibitor project, biochemical, QFRET fluorogenic substrate, set 2 (AID 602212)
Conditions: recombinant PfM18AAP, H-Glu-NHMec fluorogenic cleavage; series mostly up to 100 µM; inhibition: at the top concentration
Summary of the method: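 Test system – recombinant Plasmodium falciparum M18 aspartyl aminopeptidase, purified enzyme · Amount – 5 µg/mL PfM18AAP · Replication – each concentration tested in triplicate · Detection – released NHMec fluorescence, excitation 370 nm, emission 460 nm · Buffer or medium – Cobalt-containing Tris buffer, pH 7.5 · Reagent – 0.1 mM H-Glu-NHMec substrate · Schedule – Enzyme–substrate reaction with compound, 90 min, room temperature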

SMILES	inhibition
O=C(NCc1ccc(Cl)cc1)C1CCN(S(=O)(=O)c2ccc(Br)s2)CC1	1.76%
CC[C@H](C)[C@H](NS(=O)(=O)c1ccc(Br)s1)C(=O)NCc1ccc2c(c1)OCO2	3.45%
O=C(NCc1ccc2c(c1)OCO2)C1CCN(S(=O)(=O)c2ccc(Br)s2)CC1	14.1%
CC[C@H](C)[C@H](NC(=O)c1ccc(C(C)(C)C)cc1)C(=O)NCc1ccc2c(c1)OCO2	20.4%
O=C(NCc1ccc(F)cc1)C1CCN(S(=O)(=O)c2ccc(Br)s2)CC1	14.8%
CC[C@H](C)[C@H](NS(=O)(=O)c1ccc(Br)s1)C(=O)NCc1ccc(Cl)cc1	2.95%
CC[C@H](C)[C@H](NC(=O)c1ccc(C(C)(C)C)cc1)C(=O)NCc1ccc(Cl)cc1	-35.7%
O=C(NCc1ccccc1)C1CCN(S(=O)(=O)c2ccc(Br)s2)CC1	21.7%
